According to ChEMBL document CHEMBL1123363, “(5-Amino-1,3-dimethyl-1H-pyrazol-4-yl)(2-fluorophenyl)methanones . A series of novel potential antipsychotic agents” (J Med Chem, 1986):

Assays:
[1] = molecular target: Serotonin 1 (5-HT1) receptor (Rattus norvegicus, UniProt P28564+P30940+P19327+P28565); experiment: Binding affinity against the serotonin-1 receptor using [3H]- 5-HT; assay type: protein assay
Summary of the method: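 Serotonin-1 binding in rat cortex membranes (male Long-Evans, 150–250 g) with [3H]-5-HT at 2.0 nM final. (+)-Butaclamol at 1 μM final was the reference. IC50 from four or five concentrations by nonlinear curve fit.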

Canis familiaris [2] = experiment: Emesis test in dogs was determined when administered perorally; assay type: functional; details: Canis lupus familiaris, po; read-out: MED
Summary of the method: (§1)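 Fasted dogs (7–12 kg), normally three per dose, were dosed orally and observed hourly for up to 6 h for emesis and other autonomic or behavioural signs. The minimal effective dose was the lowest dose producing emesis in any animal.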

Rattus norvegicus [3] = experiment: Compound was tested for its antagonized affect on the accumulation of the brain dopamine induced by butyrolactone (GBL) at 25 mg/kg after intraperitoneal administration; assay type: functional; set-up: scale not given: the % may be the effect or the level left
Summary of the method: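 Rats received test compound ip 30 min before γ-butyrolactone (750 mg/kg ip) and were killed 1 h after GBL. Dopamine in brain minus brain stem and cerebellum (four to six rats) was measured spectrofluorometrically and expressed as % of the GBL-treated group.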

Dopamine receptor [4] = experiment: Binding affinity against dopamine receptor using [3H]- haloperidol in rat brain; assay type: tissue-based
Summary of the method: (§2)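 Nonspecific binding defined with (+)-butaclamol at 0.1 μM final. IC50 fitted by nonlinear curve fit from four or five concentrations in triplicate.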

[5] = Extrapyramidal side effect test in cebus monkey; assay type: functional; details: read-out: MED
Summary of the method: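 Groups of three to six were then dosed by gavage and observed hourly for 6–8 h for dystonia or dyskinesia. Any unequivocal sign counted as a positive response. Minimal effective dose was determined in at least three animals.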

[6] = molecular target: Muscarinic acetylcholine receptor; experiment: Binding affinity against the Muscarinic acetylcholine receptor using [3H]- QNB; assay type: protein assay, Rattus norvegicus
Summary of the method: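 Muscarinic sites in rat brain stem membranes (male Long-Evans, 150–250 g), labelled with [3H]quinuclidinyl benzilate at 0.03 nM final. Oxotremorine at 100 μM final served as the reference displacer. IC50 from four or five concentrations by nonlinear curve fitting.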

Rattus norvegicus [7] = organism: Rattus norvegicus; experiment: Compound was tested for adenylate cyclase activity in rat corpus striatum; assay type: functional
Summary of the method: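 Rat corpus striatum homogenates from male Long–Evans rats (200–300 g) were incubated with dopamine held at 20 μM while test compound concentration was varied. Cyclic AMP formed was measured by radioimmunoassay, with assays run in triplicate.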

[8] = molecular target: GABA-A receptor; anion channel; experiment: Displacement of [3H]GABA from rat brain Gamma-aminobutyric acid receptor
Summary of the method: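 GABA binding in membranes of rat whole brain minus cerebellum and brain stem (male Long-Evans, 150–250 g), using [3H]-GABA at 25 nM final. GABA at 1 mM final was the reference. IC50 from four or five concentrations by nonlinear curve fitting.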

[9] = molecular target: T1, Adrenergic receptor alpha-2 (Rattus norvegicus, UniProt P22086+P19328+P22909); experiment: Binding affinity against alpha-2 adrenergic receptor in rat brain using [3H]- clonidine
T1 sequence (P22086 whole entry): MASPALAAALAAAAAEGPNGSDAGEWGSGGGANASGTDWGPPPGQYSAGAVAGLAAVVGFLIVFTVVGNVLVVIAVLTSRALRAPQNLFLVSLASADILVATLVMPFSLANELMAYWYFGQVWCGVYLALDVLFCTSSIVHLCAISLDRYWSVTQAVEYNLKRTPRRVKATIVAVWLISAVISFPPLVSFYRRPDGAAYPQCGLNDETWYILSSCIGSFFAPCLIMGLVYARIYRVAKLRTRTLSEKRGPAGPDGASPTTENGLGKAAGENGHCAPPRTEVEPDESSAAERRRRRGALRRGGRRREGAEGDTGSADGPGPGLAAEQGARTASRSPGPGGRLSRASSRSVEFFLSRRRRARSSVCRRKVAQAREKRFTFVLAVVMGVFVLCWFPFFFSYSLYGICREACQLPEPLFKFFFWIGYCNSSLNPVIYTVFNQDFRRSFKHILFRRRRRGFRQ
T1 sequence (P19328 whole entry): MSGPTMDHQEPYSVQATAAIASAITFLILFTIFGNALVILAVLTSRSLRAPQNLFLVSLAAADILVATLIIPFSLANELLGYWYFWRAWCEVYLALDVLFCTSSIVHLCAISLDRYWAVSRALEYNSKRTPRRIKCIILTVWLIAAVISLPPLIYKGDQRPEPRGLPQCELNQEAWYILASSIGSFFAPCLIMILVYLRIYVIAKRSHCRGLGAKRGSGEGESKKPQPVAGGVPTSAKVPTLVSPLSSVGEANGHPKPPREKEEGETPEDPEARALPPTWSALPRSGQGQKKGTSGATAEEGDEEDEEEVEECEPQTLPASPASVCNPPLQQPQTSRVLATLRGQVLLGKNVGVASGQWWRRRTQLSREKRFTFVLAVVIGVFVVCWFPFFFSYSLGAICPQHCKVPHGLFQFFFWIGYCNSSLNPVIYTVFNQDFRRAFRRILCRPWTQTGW
T1 sequence (P22909 whole entry): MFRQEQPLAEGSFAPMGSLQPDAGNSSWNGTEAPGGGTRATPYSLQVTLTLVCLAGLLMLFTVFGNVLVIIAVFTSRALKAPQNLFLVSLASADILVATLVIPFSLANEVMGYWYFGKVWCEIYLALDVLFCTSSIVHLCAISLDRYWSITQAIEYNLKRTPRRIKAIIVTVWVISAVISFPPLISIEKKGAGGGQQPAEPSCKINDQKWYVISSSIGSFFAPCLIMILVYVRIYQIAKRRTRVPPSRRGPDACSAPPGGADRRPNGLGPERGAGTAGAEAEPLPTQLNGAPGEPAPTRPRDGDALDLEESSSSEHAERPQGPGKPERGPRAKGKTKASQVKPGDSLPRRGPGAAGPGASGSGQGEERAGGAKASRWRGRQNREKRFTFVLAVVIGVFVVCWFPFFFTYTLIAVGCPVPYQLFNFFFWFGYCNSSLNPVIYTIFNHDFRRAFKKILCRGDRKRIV

Dopamine receptor [10] = experiment: Binding affinity for dopamine receptor in rat striatal membrane using [3H]haloperidol as radioligand; assay type: cell membranes, Striatum; summary of the method: as §2
Canis familiaris [11] = experiment: Emesis test in dogs was determined when dose administered per orally; assay type: functional; details: Canis lupus familiaris, po; read-out: MED; summary of the method: as §1
[12] = molecular target: Beta-1 adrenergic receptor (Rattus norvegicus, UniProt P18090); experiment: Binding affinity against beta-1 adrenergic receptor in rat brain using [3H]DHA; assay type: tissue-based
Beta-1 adrenergic receptor, sequence (P18090 whole entry): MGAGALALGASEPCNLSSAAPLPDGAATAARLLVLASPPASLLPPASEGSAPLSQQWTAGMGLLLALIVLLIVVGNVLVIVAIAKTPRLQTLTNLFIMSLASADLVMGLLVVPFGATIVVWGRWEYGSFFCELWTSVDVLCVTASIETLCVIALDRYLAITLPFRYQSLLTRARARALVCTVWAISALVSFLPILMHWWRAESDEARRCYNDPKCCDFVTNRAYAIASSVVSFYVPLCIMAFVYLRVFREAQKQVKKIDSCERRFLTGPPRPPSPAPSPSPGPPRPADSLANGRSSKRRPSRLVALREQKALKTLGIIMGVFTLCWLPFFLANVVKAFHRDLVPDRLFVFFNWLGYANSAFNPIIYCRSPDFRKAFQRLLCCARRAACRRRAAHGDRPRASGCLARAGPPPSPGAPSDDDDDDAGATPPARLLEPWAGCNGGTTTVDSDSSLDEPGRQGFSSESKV
Summary of the method: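 β1 sites in rat cerebral cortex membranes (male Long-Evans, 150–250 g) with [3H]dihydroalprenolol at 0.5 nM final. (-)-Alprenolol at 1 μM final defined the reference. IC50 from four or five concentrations by nonlinear curve fit.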

[13] = molecular target: Dopamine receptor (Rattus norvegicus) (UniProt P25115+P19020+P30729+P18901+P61169); experiment: Compound was tested for its effect on Dopamine turnover in rat at dose of 10+/-250 mg/kg; assay type: functional, organism-based; details: in the assay text read “64+/-250 mg/kg” for “10+/-250 mg/kg”
Summary of the method: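 Male Long-Evans rats were given vehicle or agent ip 30 min before α-methyl-p-tyrosine (250 mg/kg) and killed 4 h after it. Brain NE and DA were isolated on Sephadex G-10 and measured spectrofluorometrically. Values are percent of vehicle-treated, with at least five determinations per value.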

IC50 [1]	IC50 (Dopamine receptor [4])	IC50 [6]	IC50 (Rattus norvegicus [7])	IC50 [8]	IC50 [9]	IC50 (Dopamine receptor [10])	IC50 [12]	Control [13]	Structure (SMILES)	minimal effective dose (Canis familiaris [2])	Control (Rattus norvegicus [3])	minimal effective dose [5]	minimal effective dose (Canis familiaris [11])
> 10 µM	> 10 µM	> 10 µM	> 10 µM	–	–	–	–	–	CCN(CC)CC(=O)Nc1c(C(=O)c2ccccc2F)c(C)nn1C	56 mg/kg	85.5%	> 100 mg/kg	–
–	–	–	–	> 10 µM	> 10 µM	> 10 µM	–	–	Cc1nn(C)c(N)c1C(=O)c1ccccc1F	–	–	–	–
–	–	–	> 10 µM	> 10 µM	> 10 µM	> 10 µM	> 10 µM	45.6%	Cc1nn(C)c(NC(=O)CNCCCN2CCCCC2C)c1C(=O)c1ccccc1F (stereo not drawn)	–	–	> 200 mg/kg	56 mg/kg
